# Assay outcomes as filed in PubChem.
# WNV protease inh – inhibitors of WNV NS2B-NS3 protease, primary screen, biochemical, fluorogenic substrate | Genome polyprotein (West Nile virus), P06935 | fluorogenic substrate Ex360/Em465; active compounds read low | z-score (test concentration not listed) | 0.18% of 65,000 active; in the data active = z-score below about -3
# Ecoli WT expand – growth inhibitors of wild-type E. coli, primary screen, strain BW25113, expanded library, OD600; growth inhibition, % at 100 µM; AID 710, 2007; 0.15% of 98,000 active; OD600 absorbance;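 active = growth inhibition above about 50% at one test dose, limit read from the data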;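 also: growth measured after 20 h incubation at 37 °C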
# M1 antagonist – antagonists of rat M1 muscarinic receptor | CHO-M1 cells, Fluo-4 calcium, ACh EC80 antagonist mode; active compounds read low | B-score at 10 µM | 3.4% of 64,000 active;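 active = calcium fluorescence response, raw or row-and-column corrected B-score, differing from the plate sample mean either way at a set confidence level, mostly lower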
# Target sequence (P08482 whole entry, looked up): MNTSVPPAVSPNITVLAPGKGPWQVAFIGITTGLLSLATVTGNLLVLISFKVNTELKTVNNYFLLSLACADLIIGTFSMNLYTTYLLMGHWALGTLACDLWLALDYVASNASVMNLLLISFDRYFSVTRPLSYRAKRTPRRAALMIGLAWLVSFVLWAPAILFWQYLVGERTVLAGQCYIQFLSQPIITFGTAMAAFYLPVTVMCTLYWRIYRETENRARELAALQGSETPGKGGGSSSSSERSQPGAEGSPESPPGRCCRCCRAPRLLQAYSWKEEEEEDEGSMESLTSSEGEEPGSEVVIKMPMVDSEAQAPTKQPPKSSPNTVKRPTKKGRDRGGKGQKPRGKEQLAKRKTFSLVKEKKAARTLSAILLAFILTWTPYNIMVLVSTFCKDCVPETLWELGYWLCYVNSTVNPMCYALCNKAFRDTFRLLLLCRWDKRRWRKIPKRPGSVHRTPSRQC
# AP ELISA ortho – alternative complement pathway inhibitors, primary screen, biochemical, ELISA, human serum, orthogonally pooled compounds; LPS-coated ELISA, C3 deposition; tested in compound mixtures; inhibition, % at 5 µM; 0.08% of 62,000 active; AID 1235, 2008;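 active = inhibition above 30% in each of the two pooled mixtures holding the compound, so the lower value exceeds 30%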;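 also: 0% = serum in Mg-EGTA without compound and 100% = EDTA serum blank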
#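 Test system: human serum alternative complement pathway, C3 deposition on LPS-coated wells; also added: Plate-bound LPS; doses: 5 µM per compound in ten-compound mixtures; schedule: 1 h at 37 °C; detection: Anti-C3 ELISA, OD 450 nm; evaluation: percent inhibition of C3 deposition onto LPS; repeats: two pool placements per compound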
# tolC growth inh – growth inhibitors of E. coli tolC mutant, primary screen, strain BW25113 ΔtolC::kan, 384-well. growth inhibition, % at 10 µM (by protocol). OD615. 2.2% of 65,000 active;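 active = growth inhibition at or above a cutoff equal to the mean over every tested compound plus 3 SD, cut at about 60% in these data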;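 also: growth measured after 20 h incubation at 37 °C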
#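 Test system: E. coli BW25113 ΔtolC::kan bacteria | Medium: Kanamycin-containing LB broth (50 µg/mL) | Dosing: One dose of 10 µM final | Times: 20 h incubation with compound, 37 °C | Detection: Optical density read at 615 nm | Read-out basis: Percent growth inhibition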
# M1 ag – M1 muscarinic receptor agonists, primary screen, CHO-M1 cells, Fluo-4 calcium, agonist mode | 3% of 64,000 active | Fluo-4 calcium fluorescence; active compounds read high | B-score at 10 µM | Muscarinic acetylcholine receptor M1;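 active = fluorescence rise, raw or as B-score row- and column-corrected plate score, outside the 99.7% band of its plate's samples, either direction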
# * marks the source's active call; other numbers are inactive results; · = no result given. The list is not random: actives were taken first. Their share in the collection is about 5.2%.
SMILES,WNV protease inh,Ecoli WT expand,M1 antagonist,AP ELISA ortho,tolC growth inh,M1 ag
N#CC1=C(N)NC(SCc2ccccc2)=C(C#N)C12CCCCC2,-0.43,16,-1.4,-2,62*,0.72
COCCn1nnnc1C(C(C)C)N(Cc1ccccc1)Cc1cc2cc(OC)ccc2[nH]c1=O (stereo not given),-0.19,-2,-0.26,-3,76*,0.07
Cc1[nH]nc(-c2ccc(OCc3cnn(-c4ccccc4)c3)cc2O)c1Oc1ccc(F)cc1,·,-15,·,·,·,·
O=C(CN1CCN(S(=O)(=O)c2ccc(F)cc2)CC1)Nc1ccc(Cl)c(C(F)(F)F)c1,-0.71,1,0.049,3,64*,-0.0014
Cc1cccc(N2CCN(C(=O)c3cc4n(n3)C(C(F)(F)F)CC(c3ccco3)N4)CC2)c1C (stereo not given),2.1,-6,·,8,74*,·
COc1ccccc1-c1cc(C(F)(F)F)nc(N2CCOCC2)n1,-0.81,12,0.13,5,62*,0.48
N#Cc1cn(Cc2cccc(Cl)c2)c2ccccc12,-0.26,2,1.3,4,97*,0.45
Cc1c(C(=O)NCC2CCCO2)oc2ccc(S(=O)(=O)N3CCCCC3)cc12 (stereo not given),-0.37,·,-0.42,36,7,0.15
Cc1ccc(C)c(C(=O)N(Cc2nc(-c3ccc(Cl)cc3)no2)C(C)C)c1,-0.41,-23,-0.0091,8,77*,1.4
CCOC(=O)CNc1c(-c2ccc(O)cc2)nc2ccc(Cl)cn12,0.75,15,-1.4,-6,12,7.8*
COC(=O)c1ccc(OC)c(CSc2nnc(COc3ccccc3)o2)c1,-0.55,1,-0.41,11,62*,0.68
CCOc1cc(-c2c(C#N)c(N)nc3c2CCCC3C)ccc1O (stereo not given),0.41,2,-0.46,-5,86*,0.19
Clc1ccc2nc(N3CCNCC3)nc(-c3ccccc3)c2c1,0.74,55*,-0.44,·,18,0.097
Cc1ccc(C2CC(c3cccs3)=NN2C(=O)c2ccc(Br)o2)cc1 (stereo not given),·,-26,·,·,·,·
CCCNC(=O)Cn1cnc2sc(C(=O)N3CCN(c4ccc(F)cc4)CC3)c(C)c2c1=O,·,-4,·,·,·,·
O=S(=O)(c1ccc(F)cc1)N(CCO)CC(O)Cn1c2ccccc2c2ccccc21 (stereo not given),-4.1*,-10,1,5,58,-0.6
O=C(c1cnn2c(C(F)(F)F)cc(-c3ccc4c(c3)OCO4)nc12)N1CCCCC1,-0.79,-2,-1.2,-8,-5,0.014
CC(C)Oc1ccc(C2/C(=C(/O)c3ccc(F)cc3)C(=O)C(=O)N2CCCN(C)C)cc1 (stereo not given),0.86,·,0.29,1,-19,-0.32
CC1CN(c2oc(COc3ccc(Cl)cc3Cl)nc2C#N)CC(C)O1 (stereo not given),-0.33,-12,-0.59,18,81*,0.027
COc1cc(C(=O)N(Cc2cccc(Cl)c2)C2CCS(=O)(=O)C2)cc(OC)c1OC (stereo not given),·,6,·,·,·,·
c1ccc(N2CCN(c3nc(NCc4ccco4)c4ccccc4n3)CC2)cc1,-0.06,-3,-0.65,-2,3,0.27
O=C1OCC(CO)(CO)N=C1NNc1ccc(Cl)c(Cl)c1,·,88*,·,·,·,·
Cc1ccc(C(=O)N/C(=C\c2cccs2)C(=O)NCCCn2ccnc2)cc1C,·,-7,·,·,·,·
COc1cccc(-c2cc(C(=O)Nc3c(C)nn(Cc4ccccc4C)c3C)no2)c1,-0.54,-6,-0.48,4,71*,-0.71
O=C(c1cc(-c2ccccc2)on1)N1CCN(Cc2ccc3c(c2)OCO3)CC1,-0.29,-10,-0.32,-8,66*,0.035
SMILES,WNV protease inh,Ecoli WT expand,M1 antagonist,AP ELISA ortho,tolC growth inh,M1 ag
Cc1cc(NCc2ccccn2)ccc1Br,·,15,·,·,·,·
Cc1nonc1NC(=O)c1ccc(Cl)c(S(=O)(=O)N2CCCCC2)c1,-0.36,7,-1,-3,24,-1.3
CCCCCCC(=O)N1CCC(c2nc3c(nnn3Cc3ccccc3Cl)c(=O)[nH]2)CC1,0.01,2,0.38,4,100*,0.66
CN(CCO)c1ncnc2nc[nH]c12,-0.56,-1,0.72*,8,-14,0.82
C=CCn1c(SCc2c(C(=O)OC)sc(N)c2C(=O)OC)nnc1-c1ccc(Br)cc1,·,3,·,·,·,·
Cc1ccc(C(=O)NNC(=S)NC(=O)COc2ccccc2)cc1,·,51*,·,·,·,·
COc1cccc(-c2nc(N3CC(C)CC(C)C3)c3ccccc3n2)c1O (stereo not given),-0.2,-22,0.19,·,3,-0.95
CC1CCCN(Cc2nc3c(c(=O)n(C)c(=O)n3C)n2CCc2ccccc2)C1 (stereo not given),0.21,-2,0.5,·,12,2.3*
COc1cccc(/C=N/n2c(SC)nnc2-c2ccccc2)c1O,1.3,10,-1,-3,12,7.2*
COc1ccc(-c2c(NC(=O)c3ccco3)n(C)c3ccccc3c2=O)cc1,·,4,·,·,·,·
CCn1cc(C(=O)NCc2ccco2)c(=O)c2cc(F)c(N3CCN(C(=O)c4ccco4)CC3)cc21,0.49,90*,-0.44,4,14,2.3
CCOC(=O)CSC1=C(C#N)C(c2ccccc2F)C(C(C)=O)=C(C)N1 (stereo not given),-1.3,4,-0.97,14,36,0.19
O=C(C1CCN(S(=O)(=O)c2cccc3cccnc23)CC1)N1CC=C(c2ccccc2)CC1,-0.83,-4,-2,16,15,4.5*
COc1ccc(-c2cc(C(=O)N3CC4(C)CC3CC(C)(C)C4)no2)cc1 (stereo not given),-0.57,-4,0.45,5,65*,-0.2
CCn1c(=N)c(C(=O)OC)cc2c(=O)n3ccccc3nc21,5.1,·,0.21,-7,-4,4.8*
CC1CC(C)CN(S(=O)(=O)c2ccc(C(=O)Nc3sccc3C(N)=O)cc2)C1 (stereo not given),·,-11,·,·,·,·
O=c1sc2ccccc2n1CCCOc1ccccc1,·,-9,·,·,·,·
CCC(C)n1c(=O)c(C(=O)Nc2ccccc2S(N)(=O)=O)c(O)c2ccccc21 (stereo not given),1.4,-5,0.46,-21,83*,-0.036
CCOc1cc2[nH]c(=O)n(CC3CCC(C(=O)NC(C)CC)CC3)c(=O)c2cc1OCC (stereo not given),0.06,·,1.1*,4,-8,0.46
C=CCOc1cccc(C2c3c(oc4ccc(F)cc4c3=O)C(=O)N2CCCN2CCOCC2)c1 (stereo not given),0.11,·,0.96,34*,-13,-1.6
Cc1cc(Br)cc(C)c1NC(=S)NC(=O)CC(C)C,·,-7,·,·,·,·
CC(=O)N=c1c(C#N)cc2c(=O)n3cccc(C)c3nc2n1CC(C)C,1.4,·,0.017,-2,9,13*
COc1ccccc1C(=O)NCC1CCN(c2ccc(S(=O)(=O)N3CCOCC3)cc2)CC1,·,-11,·,·,·,·
CCOc1ccc(C(=O)OCC(=O)NCc2ccco2)cc1OCC,-0.8,-3,0.059,1,3,-0.31
